Source: PubChem BioAssay
An excerpt weighted towards active compounds, which were near 2% of everything screened.
MIN6 prolif-1: inducers of MIN6 beta-cell proliferation, primary screen, ATP luminescence, uHTS | MIN6 cells proliferation, ATPlite luminescence, 48 h; cells starved in 0.2% serum; 100% = growth in 10% serum | proliferation, % at 10 µM | 330,000 tested, 0.29% active | AID 2380, 2010;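 active = compounds whose signal lies at least 3.5 SD above the mean of all wells on their plate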
VIM-2 inh: VIM-2 metallo-beta-lactamase inhibitors, primary screen, biochemical, epi-absorbance readout, Pseudomonas aeruginosa enzyme | 290,000 tested, 0.89% active | purified VIM-2, nitrocefin hydrolysis, epi-absorbance fluorescence | inhibition, % at 5.6 µM | AID 1527, 2009;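 active = inhibition above the mean of all tested compounds plus 3 SD, cutoff set per screening run, cut at about 7.5% in these data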;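 note: red hydrolysis product quenches plate fluorescence so inhibitors raise well fluorescence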
HKDC1 inh: HKDC1 hexokinase inhibitors, primary screen, biochemical, fluorescence, uHTS. Q2TB90. recombinant HKDC1, G6PDH/diaphorase resazurin coupled fluorescence. inhibition, % at 20 µM. 340,000 tested, 0.16% active;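 active = inhibition above about 35% when tested at 20 µM, limit read from the data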
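System: Recombinant HKDC1 hexokinase | Amount: HKDC1 at 5 µg/mL | Reagent: Glucose with 1 mM ATP | Doses: Single 20 µM dose | Incubation: Reaction time 90 min, room temperature, protected from light | Signal: Coupled resazurin fluorescence, excitation 525 nm, emission 613 nm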
IMP-1 inh: IMP-1 metallo-beta-lactamase inhibitors, primary screen, biochemical, epi-absorbance readout, Pseudomonas aeruginosa enzyme. purified IMP-1, nitrocefin hydrolysis, epi-absorbance fluorescence. inhibition, % at 5.6 µM. 290,000 tested, 0.45% active. metallo-beta-lactamase IMP-1 (Pseudomonas aeruginosa);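 active = inhibition above the mean plus 3 SD of all compounds in the same screening run, cut at about 4.5% in these data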
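assay system = purified recombinant IMP-1 metallo-beta-lactamase enzyme | schedule = 15 min preincubation plus 25 min reaction at 25 °C | signal = Epi-absorbance fluorescence, 480 nm excitation, 530 nm emission | read-out basis = percent inhibition from optical density relative to buffer-blank wells | controls = IMP-1 with DMSO as 0%, enzyme-free DMSO as 100%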
PvdQ inh: P. aeruginosa PvdQ acylase inhibitors, primary screen, biochemical, fluorescence, plate reader and imaging, single point; PvdQ acylase [Pseudomonas aeruginosa LESB58]; purified PvdQ acylase; inhibition, % at 10 µM; 340,000 tested, 0.063% active; AID 488965, 2010; in the data active = inhibition above about 30%, passing the limit was not always enough
ATG4B inhibitor: ATG4B protease inhibitors, primary screen, biochemical, fluorescence, uHTS; ATG4B cleavage of LC3-PLA2, NBD-HPC fluorescence, 1 h; Cysteine protease ATG4B (Homo sapiens), Q9Y4P1; inhibition, % at 8.33 µM; 340,000 tested, 0.51% active; in the data active = inhibition above about 40%
Target sequence (Q9Y4P1 whole entry, looked up): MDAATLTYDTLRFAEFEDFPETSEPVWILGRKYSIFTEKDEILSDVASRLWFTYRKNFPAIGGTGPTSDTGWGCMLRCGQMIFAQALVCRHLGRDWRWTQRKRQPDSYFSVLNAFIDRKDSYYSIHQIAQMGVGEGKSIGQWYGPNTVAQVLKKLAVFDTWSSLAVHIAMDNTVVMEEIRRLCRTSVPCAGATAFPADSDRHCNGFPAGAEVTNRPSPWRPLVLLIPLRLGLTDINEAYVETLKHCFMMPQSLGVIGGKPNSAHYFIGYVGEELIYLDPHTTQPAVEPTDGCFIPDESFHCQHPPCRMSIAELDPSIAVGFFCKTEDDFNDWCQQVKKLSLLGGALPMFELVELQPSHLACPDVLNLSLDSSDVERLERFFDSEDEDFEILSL
MIN6 prolif-2: inducers of beta-cell proliferation in MIN6, confirmation, MIN6 cells, mouse; shares compounds with MIN6 prolif-1; proliferation increase, % at 50 µM; ATPlite luminescence, 48 h; cells kept in 0.2% serum; scaled between 0.2% and 10% serum; AID 463095, 2010; 920 tested, under 10 active;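 active = proliferation increase above 40% at any of the four tested concentrations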
Large screens that a line does not name were inactive (follow-up assays come after a bar, where shown).

CCOc1cc(C(=O)CCC(=O)OCC(=O)NC(=O)NCC(C)C)ccc1O	none
CCN(CC(=O)NCc1ccc(F)cc1)C(=O)C1CCN(S(=O)(=O)c2ccc(C(C)C)cc2)CC1	none (no result: VIM-2 inh, IMP-1 inh)
Clc1cccc(-c2csc(Nc3cccnc3)n2)c1	none
Cc1ccc(CSc2nnc(-c3ccccn3)n2C)cc1	MIN6 prolif-1 7.1 | MIN6 prolif-2 inactive
O=C(NCc1cccnc1)c1cccn1-c1ncc(C(F)(F)F)cc1Cl	MIN6 prolif-1 8.8 | MIN6 prolif-2 inactive
Cc1[nH]c2ccccc2c1C(=O)NS(=O)(=O)Nc1ccc(F)cc1	MIN6 prolif-1 8.8 | MIN6 prolif-2 inactive
CCOc1cc(/C=N/n2nnnc2N)ccc1OCc1c(C)no[n+]1[O-]	MIN6 prolif-1 0.0 | MIN6 prolif-2 inactive
COc1ccc(S(=O)(=O)N2CCCC2CNC(=O)C(=O)NCc2cccs2)cc1 (stereo not drawn)	none (no result: VIM-2 inh, IMP-1 inh)
CCOc1ncccc1C(=O)Nc1ccc2c(C)cc(=O)oc2c1	MIN6 prolif-1 8.1 | MIN6 prolif-2 inactive
COc1cc(N)c(Cl)cc1C(=O)OCC(=O)NCC1CCCCC1	MIN6 prolif-1 8.8 (no result: VIM-2 inh, IMP-1 inh) | MIN6 prolif-2 inactive
COCC(=O)Nc1cc(C)cn(Cc2ccccc2Cl)c1=O	none
CCOC(=O)C1=C(Cn2cnc3ccccc32)NC(=O)NC1c1ccc(OC)cc1 (stereo not drawn)	none
Cc1[nH]n(-c2nc(-c3ccccc3)cc(=O)[nH]2)c(=O)c1CCO	MIN6 prolif-1 9.6 | MIN6 prolif-2 inactive
COC(=O)c1sccc1NC(=O)c1ccc(OC)cc1OC	MIN6 prolif-1 7.8 | MIN6 prolif-2 inactive
COc1ccc(NC(=S)N(Cc2ccc(C(=O)O)cc2)Cc2ccc(OC)c(OC)c2)cc1	MIN6 prolif-1 9.2 | MIN6 prolif-2 inactive
Clc1cccc(Cc2nn[nH]n2)c1	none
O=C(CCCCCn1c(=S)[nH]c2cc3c(cc2c1=O)OCO3)N1CCN(c2ccccc2)CC1	none
Cc1[nH]nc2ncc(C(=O)c3ccccc3O)cc12	MIN6 prolif-1 12 | MIN6 prolif-2 inactive
COc1ccc(-c2nn3c(C4CCCCC4)nnc3s2)cc1OC	MIN6 prolif-1 9.1 | MIN6 prolif-2 inactive
O=c1c2ccccc2nc(-c2ccco2)n1CCc1ccc(O)cc1	none
O=C(Nc1cccc(O)c1)c1ccc(NC(=O)C2CCCO2)cc1 (stereo not drawn)	none
CC(Oc1cc2oc(=O)c3c(c2cc1Cl)CCC3)C(=O)NCC1CCC(C(=O)O)CC1 (stereo not drawn)	none
CCOC(=O)C1CCN(C(=O)CC(NS(=O)(=O)c2ccc(OC)cc2)C(C)C)CC1 (stereo not drawn)	MIN6 prolif-1 6.2 | MIN6 prolif-2 inactive
COc1ccc(NC(=O)CS(=O)c2ccc(F)cc2)cc1 (stereo not drawn)	MIN6 prolif-1 12 | MIN6 prolif-2 inactive
Cc1cc(NC(=O)CCC(=O)N(Cc2cccs2)C(C)(C)C(=O)NC2CCCCC2)no1	MIN6 prolif-1 6.2 | MIN6 prolif-2 inactive
O=C(CSc1ccc2nnc(CCNC(=O)c3ccccc3)n2n1)NC1CCCC1	none
O=C(CCS(=O)(=O)c1ccc(Br)s1)N1CCc2ccccc21	none
Cc1ccc(CNC(=O)CCNC(=O)N2CCn3c2nc2ccccc23)cc1	MIN6 prolif-1 14 | MIN6 prolif-2 inactive
c1ccc2c(c1)OCC(c1csc3ncnc(N4CCOCC4)c13)O2 (stereo not drawn)	MIN6 prolif-1 5.3 | MIN6 prolif-2 inactive
O=c1c2c(-c3ccccc3)csc2nc2c3ccccc3c(NCCN3CCOCC3)nn12	none (no result: MIN6 prolif-1)
O=C(OCCCc1cc2ccccc2c(=O)o1)N1CCOCC1	MIN6 prolif-1 7.8 (no result: VIM-2 inh, IMP-1 inh) | MIN6 prolif-2 inactive
Cc1noc(C)c1NC(=O)Nc1ccc2c(c1)CC(=O)N([C@H](C)CO)C[C@@H](C)[C@H](CN(C)CC1CCCCC1)O2	none (no result: VIM-2 inh, IMP-1 inh)
O=C1Nc2ccc(S(=O)(=O)N3CCCC3)c3ccc(S(=O)(=O)N4CCCC4)c1c23	MIN6 prolif-1 9.2 | MIN6 prolif-2 inactive
Cc1ccc(C2(C)NC(=O)N(Cc3c(C)noc3C)C2=O)cc1 (stereo not drawn)	none
Cc1ccccc1NC(=O)NCc1ccccn1	none (no result: VIM-2 inh, IMP-1 inh)
CCOC(=O)C1CCN(C(=O)c2ccc(C)o2)CC1	MIN6 prolif-1 9.3 (no result: VIM-2 inh, IMP-1 inh) | MIN6 prolif-2 inactive
Cc1nn(-c2ccccc2)c(C)c1C(=O)N1CCN(S(=O)(=O)c2ccccc2)CC1	MIN6 prolif-1 12 (no result: VIM-2 inh, IMP-1 inh) | MIN6 prolif-2 inactive
CC(O)CNc1cc(N)c([N+](=O)[O-])cc1[N+](=O)[O-] (stereo not drawn)	MIN6 prolif-1 0.0 | MIN6 prolif-2 inactive
CCOC(=O)c1c(-c2cccs2)csc1NC(C)=O	MIN6 prolif-1 13 | MIN6 prolif-2 inactive
CC(=O)Cn1nnc2sc(-c3ccccc3)cc2c1=O	none
O=C(c1ccco1)N1CCN(c2ccc([N+](=O)[O-])c(N3CCOCC3)c2)CC1	MIN6 prolif-1 9.7 | MIN6 prolif-2 inactive
COc1ccc(C(=O)N=C2SC3CS(=O)(=O)CC3N2Cc2ccc(OC)c(OC)c2)cc1 (stereo not drawn)	MIN6 prolif-1 11 | MIN6 prolif-2 inactive
O=C(CSc1ccc2nnc(CCNC(=O)c3ccccc3)n2n1)NCCc1ccccc1	MIN6 prolif-1 10 | MIN6 prolif-2 inactive
Cc1ccccc1-n1c(-c2ccncc2)n[nH]c1=S	none (no result: VIM-2 inh, IMP-1 inh)
CCOC(=O)c1c(C)[nH]c(C)c1C(=O)CSc1nc2ccccc2n1CCC#N	none
COc1cc(NC(=O)CN(c2ccc(C)cc2)S(=O)(=O)c2c(C)n[nH]c2C)cc(OC)c1	MIN6 prolif-1 0.0 | MIN6 prolif-2 inactive
Cn1c2ccccc2c2c(C(=O)NCCCN3CCCC3=O)cn(C3CCCCC3)c(=O)c21	none
CCOC(=O)c1cnc2ccc(C)cc2c1NCCN1CCOCC1	none
O=C1CSC(c2ccccc2)N1CCc1ccccc1 (stereo not drawn)	MIN6 prolif-1 7.5 | MIN6 prolif-2 inactive
CCOC(=O)C1CCN(C(=O)CCC2CCCC2)CC1	MIN6 prolif-1 6.1 | MIN6 prolif-2 inactive
CCCCNC(=O)Nc1nnc(C(C)(C)C)s1	MIN6 prolif-1 5.1 | MIN6 prolif-2 inactive
Cc1ccc(NC(=O)COC(=O)c2cccc3c(=O)c(C)c(-c4ccccc4)oc23)cc1	none
O=C(COC(=O)CN1C(=O)C2CCCCC2C1=O)Nc1cc(S(=O)(=O)N2CCOCC2)ccc1Cl (stereo not drawn)	none
OC(c1ccc(Cl)cc1)c1nccc2ccccc12 (stereo not drawn)	MIN6 prolif-1 5.5 | MIN6 prolif-2 inactive
Cc1ccc(CNC(=O)CN2C(=O)COc3ccc(S(=O)(=O)N4CCCCC4)cc32)o1	none
Nc1ncnc2c1ncn2[C@H]1C[C@H](O)[C@@H](COP(=O)(O)O)O1	MIN6 prolif-1 13 | MIN6 prolif-2 inactive
